In ChEMBL document CHEMBL4613320, “Artemisinin Derivatives with Antimelanoma Activity Show Inhibitory Effect against Human DNA Topoisomerase 1” (ACS Med Chem Lett, 2020):
The source made the active and inactive calls. No cut-off for these calls is given here.

Experiments:
[1] = molecular target: T1, DNA topoisomerase 1 (Homo sapiens) (UniProt P11387); assay: Inhibition of human TOP1B-medaited negatively supercoiled pBlue-Script KSII(+) DNA relaxation at 0.3 to 30 uM by ethidium bromide staining based gel electrophoresis method
T1 sequence (whole entry): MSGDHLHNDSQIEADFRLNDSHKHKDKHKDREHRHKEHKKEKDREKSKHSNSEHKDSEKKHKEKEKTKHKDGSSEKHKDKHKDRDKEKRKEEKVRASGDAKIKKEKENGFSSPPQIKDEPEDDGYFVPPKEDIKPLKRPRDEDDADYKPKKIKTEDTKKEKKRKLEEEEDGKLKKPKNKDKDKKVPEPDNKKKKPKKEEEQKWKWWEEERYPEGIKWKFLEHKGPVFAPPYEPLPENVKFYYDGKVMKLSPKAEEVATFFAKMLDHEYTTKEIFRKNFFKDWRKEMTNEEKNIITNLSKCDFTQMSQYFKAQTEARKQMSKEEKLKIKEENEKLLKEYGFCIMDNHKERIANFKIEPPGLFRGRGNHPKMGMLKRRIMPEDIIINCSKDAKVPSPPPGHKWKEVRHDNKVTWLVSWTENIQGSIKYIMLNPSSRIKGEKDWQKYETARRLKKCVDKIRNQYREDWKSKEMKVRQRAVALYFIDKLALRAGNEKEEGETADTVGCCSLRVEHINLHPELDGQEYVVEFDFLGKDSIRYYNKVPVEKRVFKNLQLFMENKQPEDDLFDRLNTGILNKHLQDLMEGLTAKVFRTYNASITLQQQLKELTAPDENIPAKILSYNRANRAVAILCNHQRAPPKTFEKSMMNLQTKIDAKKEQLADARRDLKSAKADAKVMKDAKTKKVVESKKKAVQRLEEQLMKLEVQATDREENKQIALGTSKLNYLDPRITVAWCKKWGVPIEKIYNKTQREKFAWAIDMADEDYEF

[2] = molecular target: T1, DNA topoisomerase 1 (Homo sapiens); assay: Inhibition of human TOP1B expressed in Saccharomyces cerevisiae EKY3 lacking top1 assessed as reduction in yeast cell growth at 30 uM
How it was run: (§1)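 Wild-type human Top1 overexpressed from plasmids under the Gal-1–10 promoter in S. cerevisiae EKY3, which lacks the endogenous enzyme. Yeast growth sensitivity scored across compound concentrations. Controls were untreated cells and DMSO vehicle.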

[3] = molecular target: T1, DNA topoisomerase 1 (Homo sapiens); assay: Inhibition of human TOP1B expressed in Saccharomyces cerevisiae EKY3 lacking top1 assessed as reduction in yeast cell growth at 10 uM; how it was run: as §1
[4] = species: Homo sapiens; assay: Inhibition of human TOP1B G363C mutant expressed in Saccharomyces cerevisiae EKY3 lacking top1 assessed as reduction in yeast growth at 1 to 30 uM
How it was run: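 Human Top1 G363C mutant (glycine 363 to cysteine, camptothecin-resistant) expressed from plasmids under the Gal-1–10 promoter in S. cerevisiae EKY3, which lacks the endogenous enzyme. Yeast growth sensitivity read at a range of compound concentrations. Controls were untreated cells and DMSO vehicle.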

[5] = molecular target: T1, DNA topoisomerase 1 (Homo sapiens); assay: Inhibition of human TOP1B expressed in Saccharomyces cerevisiae EKY3 lacking top1 assessed as reduction in yeast cell growth at 1 to 30 uM; how it was run: as §1
[6] = tested on: SK-MEL-24; assay: Cytotoxicity against human SK-MEL-24 cells assessed as reduction in cell viability measured after 24 hrs by MTT assay; assay type: functional, cell-based; conditions: SK-MEL-24, 24 h
[7] = Cytotoxicity against human C3PV cells assessed as reduction in cell viability measured after 24 hrs by MTT assay; assay type: cell-based
[8] = tested on: RPMI-7951; assay: Cytotoxicity against human RPMI7951 cells assessed as reduction in cell viability measured after 24 hrs by MTT assay; assay type: functional, cell-based; conditions: RPMI-7951, 24 h
[9] = molecular target: T1, DNA topoisomerase 1 (Homo sapiens); assay: Inhibition of human TOP1B expressed in Saccharomyces cerevisiae EKY3 lacking top1 assessed as induction of cell cycle defect at 30 uM measured after 24 hrs
[10] = molecular target: T1, DNA topoisomerase 1 (Homo sapiens); assay: Inhibition of human TOP1B expressed in Saccharomyces cerevisiae EKY3 lacking top1 assessed as reduction in yeast growth at 3 uM; how it was run: as §1
[11] = molecular target: T1, DNA topoisomerase 1 (Homo sapiens); assay: Inhibition of human TOP1B-medaited negatively supercoiled pBlue-Script KSII(+) DNA relaxation at 300 nM by ethidium bromide staining based gel electrophoresis method

**Q.** For C[C@H]1[C@H](OC(=O)CCC(=O)O)O[C@@H]2O[C@@]3(C)CC[C@H]4[C@H](C)CC[C@@H]1[C@@]24OO3, which inhibition [1] is on record?
**A.** Its inhibition is “Active”.

**Q.** And the inhibition [2]?
**A.** The inhibition was “inactive”.

**Q.** For C[C@H]1[C@H](OC(=O)CCC(=O)Oc2ccc(CCO)cc2)O[C@@H]2O[C@]3(C)CC[C@H]4[C@H](C)CC[C@@H]1[C@@]24OO3, which inhibition [3] is on record?
**A.** The inhibition was “Active”.

**Q.** What about the inhibition [1] of the same compound?
**A.** Its inhibition is “Active”.

**Q.** And the inhibition [4]?
**A.** The inhibition was “inactive”.

**Q.** Which inhibition [5] does the source give for COc1cc(/C=C/C(=O)CC(=O)/C=C/c2ccc(OC(=O)CCC(=O)O[C@@H]3O[C@@H]4O[C@]5(C)CC[C@H]6[C@H](C)CC[C@@H]([C@H]3C)[C@@]46OO5)cc2)ccc1OC(=O)CCC(=O)O[C@@H]1O[C@@H]2O[C@]3(C)CC[C@H]4[C@H](C)CC[C@@H]([C@H]1C)[C@@]24OO3 here?
**A.** Its inhibition is “inactive”.

**Q.** With CC(=O)O[C@H]1C(=O)[C@@]2(C)[C@H]([C@H](OC(=O)c3ccccc3)[C@]3(O)C[C@H](OC(=O)[C@H](O)[C@@H](NC(=O)c4ccccc4)c4ccccc4)C(C)=C1C3(C)C)[C@]1(OC(C)=O)CO[C@@H]1C[C@@H]2O [PACLITAXEL] as the compound, how does the IC50 [6] read?
**A.** Its IC50 is 4730 nM.

**Q.** And the IC50 [7]?
**A.** The IC50 was 78900 nM.

**Q.** And the IC50 [8]?
**A.** The IC50 was 13 nM.

**Q.** What does the source list for CCc1c2c(nc3ccc(O)cc13)-c1cc3c(c(=O)n1C2)COC(=O)[C@]3(O)CC [7-ETHYL-10-HYDROXYCAMPTOTHECIN]?
**A.** IC50 [6]: 480 nM; IC50 [7]: 510 nM; IC50 [8]: 260 nM

**Q.** With CC[C@@]1(O)C(=O)OCc2c1cc1n(c2=O)Cc2cc3ccccc3nc2-1 [CAMPTOTHECIN] as the compound, how does the IC50 [6] read?
**A.** Its IC50 is 460 nM.

**Q.** What about the IC50 [7] of the same compound?
**A.** The IC50 was 450 nM.

**Q.** And the IC50 [8]?
**A.** Its IC50 is 220 nM.

**Q.** With C[C@H]1[C@H](OC(=O)CCC(=O)OCCc2ccc(O)cc2)O[C@@H]2O[C@]3(C)CC[C@H]4[C@H](C)CC[C@@H]1[C@@]24OO3 as the compound, how does the inhibition [3] read?
**A.** Its inhibition is “Active”.

**Q.** And the inhibition [9]?
**A.** Its inhibition is “Active”.

**Q.** And the inhibition [1]?
**A.** Its inhibition is “Active”.

**Q.** What about the inhibition [4] of the same compound?
**A.** Its inhibition is “inactive”.

**Q.** For C[C@H]1[C@H](OCCc2ccc(O)cc2)O[C@@H]2O[C@]3(C)CC[C@H]4[C@H](C)CC[C@@H]1[C@@]24OO3, which inhibition [2] is on record?
**A.** The inhibition was “Active”.

**Q.** For CCc1c2c(nc3ccc(OC(=O)CCC(=O)O[C@@H]4O[C@@H]5O[C@]6(C)CC[C@H]7[C@H](C)CC[C@@H]([C@H]4C)[C@@]57OO6)cc13)-c1cc3c(c(=O)n1C2)COC(=O)[C@]3(O)CC, which IC50 [6] is on record?
**A.** Its IC50 is 320 nM.

**Q.** What about the IC50 [7] of the same compound?
**A.** Its IC50 is 3200 nM.

**Q.** And the inhibition [10]?
**A.** Its inhibition is “Active”.

**Q.** What about the IC50 [8] of the same compound?
**A.** Its IC50 is 50 nM.

**Q.** What about the inhibition [4] of the same compound?
**A.** The inhibition was “Active”.

**Q.** What about the inhibition [11] of the same compound?
**A.** Its inhibition is “Active”.

**Q.** Which inhibition [5] does the source give for C[C@@H]1CC[C@H]2[C@@H](C)C(=O)O[C@@H]3O[C@@]4(C)CC[C@@H]1[C@]32OO4 here?
**A.** Its inhibition is “inactive”.

**Q.** With C=C(C)[C@H]1CC=C(COC(=O)CCC(=O)O[C@@H]2O[C@@H]3O[C@@]4(C)CC[C@H]5[C@H](C)CC[C@@H]([C@H]2C)[C@@]35OO4)CC1 as the compound, how does the inhibition [5] read?
**A.** The inhibition was “inactive”.

**Q.** For COc1cc(/C=C/C(=O)CC(=O)/C=C/c2ccc(OC(=O)CCC(=O)O[C@@H]3O[C@@H]4O[C@]5(C)CC[C@H]6[C@H](C)CC[C@@H]([C@H]3C)[C@@]46OO5)c(OC)c2)ccc1O, which inhibition [1] is on record?
**A.** The inhibition was “Active”.

**Q.** And the inhibition [2]?
**A.** Its inhibition is “Active”.

**Q.** With C[C@H]1[C@H](O)O[C@@H]2O[C@@]3(C)CC[C@H]4[C@H](C)CC[C@@H]1[C@@]24OO3 as the compound, how does the inhibition [2] read?
**A.** The inhibition was “inactive”.

**Q.** For CC[C@@]1(OC(=O)CCC(=O)O[C@@H]2O[C@@H]3O[C@]4(C)CC[C@H]5[C@H](C)CC[C@@H]([C@H]2C)[C@@]35OO4)C(=O)OCc2c1cc1n(c2=O)Cc2cc3ccccc3nc2-1, which IC50 [6] is on record?
**A.** The IC50 was 850 nM.

**Q.** What about the IC50 [7] of the same compound?
**A.** The IC50 was 300 nM.

**Q.** And the inhibition [1]?
**A.** The inhibition was “Active”.

**Q.** And the inhibition [5]?
**A.** Its inhibition is “Active”.

**Q.** What about the IC50 [8] of the same compound?
**A.** Its IC50 is 17300 nM.
